# Bioassay records (PubChem)
# B2AR ag – agonists of human beta-2 adrenergic receptor inducing internalization; response, % (concentration not given with the values); AID 504454; Am2.2-beta2AR cells, FAP receptor internalization, flow cytometry; 340,000 tested, 0.43% active;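 active means response above a set limit, near 3 SD of response in nonfluorescent compounds, cut at about 42% in these data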
# TAAR1 ag – human TAAR1 agonism. 360,000 tested, 0.99% active. activation, % at 3 µM. Q96RJ0. AID 624467. CHO RD-HGA16 TAAR1, Fluo-8 calcium fluorescence; vehicle wells 0%, saturating PEA agonist 100%;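 active means activation above the mean activation of all test compounds in the run plus 3 SD, cut at about 38% in these data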
#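 Assay system: CHO-derived RD-HGA16 cells with stable Gα16 and human TAAR1; timing: 17-24 h seeding, 75 min 37 °C dye, 30 min RT; read-out: % activation from peak over basal fluorescence ratio, DMSO-to-PEA scaled; measured by: kinetic Fluo-8 calcium fluorescence; benchmarks: low control DMSO, high control PEA (EC100); doses: 3 µM single concentration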
# TAAR1 antagonist – antagonists of human TAAR1. 360,000 tested, 1.5% active. inhibition, % at 3 µM. CHO RD-HGA16 TAAR1, Fluo-8 calcium fluorescence, antagonist. Q96RJ0;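 active means inhibition above a per-plate cutoff, the mean inhibition of test compounds on that plate plus 3 SD, cut at about 49% in these data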;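 further: 0% = DMSO plus EC80 beta-PEA response and 100% = DMSO alone without agonist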
#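 test system = CHO RD-HGA16 cells bearing hTAAR1 | replication = singlicate | controls = DMSO-only wells and EC80 β-PEA-stimulated wells | reagent = EC80 β-phenethylamine stimulus | read-out basis = percent inhibition of PEA-evoked calcium signal, max/basal emission ratio | schedule = seeding 17-24 h prior, 75-min 37 °C, 30-min RT dye loading | signal = kinetic Fluo-8 calcium fluorescence measurement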
# MC4R barr agon – activates human MC4R beta-arrestin recruitment; activation, % at 8.9 µM; U2OS MC4R beta-arrestin complementation, luminescence; percent of melanotan II response, DMSO zero; 360,000 tested, 0.98% active; P32245; AID 540308;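 active means activation above a per-plate cutoff, the mean activation of sample wells on that plate plus 3 SD, cut at about 8% in these data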
# MC4R antag cAMP – antagonists of human melanocortin 4 receptor (MC4R); P32245; MC4R-expressing cells, MTII-stimulated cAMP, LANCE TR-FRET; inhibition, % at 6.5 µM; 360,000 tested, 0.48% active; AID 540295;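 active means inhibition above its plate's cutoff, the mean of tested wells on that plate plus 3 SD, cut at about 29% in these data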;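 further: 0% = Melanotan II alone and 100% = Melanotan II plus saturating MCL0020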
#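 Assay system: human MC4R-expressing U2OS cells; reagent: Melanotan II stimulation of cells; dosing: 6.5 µM single dose; timing: compound 30 min, challenge 1 h, detection 1 h; signal: TR-FRET cAMP assay; replicates: one well per compound, no replicates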
# HTR2A ag – agonists of mouse serotonin 5-HT2A receptor (HTR2A); activation, % at 7.6 µM; CHO-K1 mHTR2A beta-arrestin complementation, luminescence; percent of 30 µM serotonin response; P35363; 360,000 tested, 0.66% active;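 active means activation above a run cutoff, the mean activation of all tested compounds plus 3 SD, cut at about 14% in these data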;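 further: 0% = plate median of compound wells and 100% = 30 µM serotonin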
# Target sequence (P35363 whole entry, looked up): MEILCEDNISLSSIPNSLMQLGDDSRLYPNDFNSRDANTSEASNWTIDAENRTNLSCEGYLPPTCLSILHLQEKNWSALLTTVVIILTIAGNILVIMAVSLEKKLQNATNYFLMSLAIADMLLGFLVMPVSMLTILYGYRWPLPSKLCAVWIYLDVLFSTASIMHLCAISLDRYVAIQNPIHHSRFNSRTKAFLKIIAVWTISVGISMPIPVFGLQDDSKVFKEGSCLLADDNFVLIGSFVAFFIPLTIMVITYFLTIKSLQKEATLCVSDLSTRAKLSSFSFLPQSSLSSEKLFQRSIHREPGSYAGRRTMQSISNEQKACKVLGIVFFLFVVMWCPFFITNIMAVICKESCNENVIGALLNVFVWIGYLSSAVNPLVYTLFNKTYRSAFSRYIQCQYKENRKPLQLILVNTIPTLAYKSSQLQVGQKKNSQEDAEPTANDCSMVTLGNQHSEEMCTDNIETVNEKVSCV
# Numbers without * were called inactive; · = no result given; ! = repeats disagree. This is a sample that favours compounds with a hit; in the whole collection about 4.3% have one here.
SMILES,B2AR ag,TAAR1 ag,TAAR1 antagonist,MC4R barr agon,MC4R antag cAMP,HTR2A ag
OC(CSc1ccccc1)CN1CCN(c2ccccc2)CC1 (configuration not stated),1,2,-13,3,3,5
COc1ccc(-c2ccc3c(N)c(C(=O)c4cccc(OC)c4)sc3n2)cc1,5,2,3,0,-5,0
CCCCCCCC(=O)NNC(=O)c1ccc([N+](=O)[O-])cc1,1,-1,-11,0,-3,0
Fc1ccc(N=c2ssnc2Cl)c(F)c1,3,27,5,2,29*,3
Cc1ccc(C)c(OCCC(=O)OCC(=O)Nc2ccc(Cl)cn2)c1,-8,3,8,9.5*,4,-4
O=C(CSc1ccc(Cl)cc1)NCc1ccncc1,3,6,-16,-1,3,-1
CCCC1(CCC)NC(=O)N(CC(=O)N2CCc3ccccc32)C1=O,-2,4,-12,1,-2,0
CC(C)Sc1snnc1-c1ccccc1,-5,9,10,8.9*,-5,-2
CC(=O)Nc1ccc(NC(=O)CC2(CC(=O)N3CCOCC3)CCCC2)cc1,2,13,-40,-1,14,3
COc1ccccc1N(CC(=O)N1CCN(Cc2ccccc2)CC1)S(=O)(=O)c1ccccc1,·,3,-5,2,14,-9
O=C(C(=Cc1ccccc1)CN1CCCCC1)c1ccccc1,49*,-1,-1,-1,19,-2
O=c1[nH]cnc2c1sc1nc(-c3ccccc3)c3c(c12)CCCC3,-22,6,5,0,-4,1
O=C(NCc1ccccc1)[C@@H]1CCCN1C(=O)[C@H]1CCCN1C(=O)N1CCCCC1,·,0,-3,·,·,·
COc1cc(OC)cc(C(=O)Nc2nc(CC(=O)NC(C)c3ccccc3)cs2)c1 (configuration not stated),2,5,46,-1,2,-5
C=C(C)COc1ccc(-c2[nH]ncc2-c2ccc(OC)c(OC)c2)c(O)c1,-1,2,50*,3,-24,-5
O=C(NCc1ccc2c(c1)OCO2)c1cc(-c2ccccc2Cl)on1,-1,22,5,1,17,2
Cc1ccc(C(=O)CC(Nc2ccc(F)cc2)c2ccccc2)cc1 (configuration not stated),-4,6,26,8.9*,2,-2
O=S(OCCN1CCOCC1)C(c1ccccc1)c1ccccc1 (configuration not stated),-9,1,4,-1,1,1
CCOC(=O)c1ccc(NC(=O)c2nc[nH]c2C(=O)NCCCCCNC(=O)OC(C)(C)C)cc1,2,14,56*,-2,21,2
O=C(CCCSc1ccc(Cl)cc1)Nc1ccccc1O,11,·,·,3,1,6
COc1ccc(-n2nc(C(=O)NCC(=O)N3CCN(c4ccccn4)CC3)c3ccccc3c2=O)cc1OC,11,12,57*,4,2,4
COc1cccc(CN(C)C(=O)C(Cc2ccccc2)NC(=O)c2ccccc2)c1OC (configuration not stated),10,11,50*,-2,-1,6
CCCCN(CCCC)S(=O)(=O)c1ccc(NC(=O)Cc2cccs2)cc1,51*,11,46,1,-5,-5
O=C1ON=C(c2ccccc2)/C1=C/c1ccc(O)cc1,47*,3,2,0,25,-2
C[C@H](CO)N1C[C@H](C)[C@@H](CN(C)S(=O)(=O)c2ccccc2)Oc2ccc(NC(=O)C3CC3)cc2C1=O,1,4,18,1,4,3
SMILES,B2AR ag,TAAR1 ag,TAAR1 antagonist,MC4R barr agon,MC4R antag cAMP,HTR2A ag
CS(=O)(=O)c1ccc2nc(NC(=O)c3ccccc3Cl)sc2c1,2,3,-30,0,9,4
CN1CCN(c2ccccc2NC(=O)c2sc3ccccc3c2Cl)CC1,-14,3,-4,-3,3,-7
Cc1ccc(S(=O)(=O)N2[C@@H](CO)CO[C@H]2CC(=O)c2cccs2)cc1,·,-1,-21,·,·,-2
Cc1cc(C)c(N(C(=O)CN2C(=O)c3ccccc3S2(=O)=O)C(C(=O)NCC2CCCO2)c2ccc(F)cc2)c(C)c1 (configuration not stated),5,14,52*,0,-3,-1
Cc1nnc2ccc(-c3ccc(NC(=O)c4cccnc4Cl)cc3)nn12,-3,0,-14,0,6,4
C=CCN=C1NC(c2ccccc2)C(C(=O)OC)=C(C)N1C (configuration not stated),·,2,-12,·,·,·
O=[N+]([O-])c1ccc(O)c(CNCc2ccccc2)c1,-14,3,5,-1,-3,-3
Nc1nnc(SCC(=O)OCC(=O)Nc2ccc(Br)cc2)s1,4,44*,1,-3,21,0
CCCCc1c(-c2cccc(OC)c2)ncn1CCc1ccccc1OC,·,22,56*,·,·,-9
O=C(CSc1n[nH]c(-c2cccs2)n1)NC1CCS(=O)(=O)C1 (configuration not stated),3,1,-18,-1,0,-2
CC1(c2ccc([N+](=O)[O-])cc2)NC(=O)N(CC(=O)Nc2ccc(N3CCCCC3)cc2)C1=O (configuration not stated),10,43*,40,-5,-5,2
CCN(CC)CC(C)(C)C(=O)/C=C/c1ccc(/C=C/C(=O)C(C)(C)CN(CC)CC)cc1,46*,7,13,-1,-10,0
N#Cc1ccccc1OCC(=O)Nc1cccc(S(=O)(=O)N2CCCCCC2)c1,3,11,53*,0,4,-6
CC1=CC2=NC(=O)/C(=C\c3ccc(-c4cccc(Cl)c4)o3)C(=N)N2O1,5,2,10,12*,-11,2
O=C(Nc1c(F)c(F)c(F)c(F)c1F)c1ccc(Br)o1,·,1,-27,0,3,5
Cc1ccc(OCC(=O)NC(=S)Nc2ccccn2)c(Br)c1,3,1,5,8.6*,-9,1
OCCN1CCN(C2CCC(c3ccc(F)cc3)c3ccc(F)cc32)CC1 (configuration not stated),3,28,-31,9.0*,6,-10
COc1ccccc1NC(=O)Cn1nnc(-c2ccccc2NS(=O)(=O)c2ccccc2)n1,-2,3,57*,0,8,2
COc1ccc(N=C2NC(=O)S/C2=C\c2ccc(N(C)C)cc2)cc1,-11,27,58*,-2,5,-5
CCOC(=O)N/N=C/c1cn(CCCOc2ccccc2)c2ccccc12,-9,3,-1,0,5,-6
COc1ccccc1Cc1c(-c2ccc(C#N)cc2)nc2c(Cl)cc(C(F)(F)F)cn12,·,·,·,·,·,-6
